Among the data in PubChem BioAssay AID720702 (The Scripps Research Institute Molecular Screening Center, 2013) are inhibition values, retold here.

Structures are written as SMILES. About 1,200 (0.32%) of roughly 370,000 compounds were called active. The sample holds actives, similar compounds and a random draw of the others, so the mix is not that of the screen. Unmarked numbers belong to inactive results.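 How the source made its calls: active means inhibition above the mean of all tested compounds plus 3 SD, set per campaign (cut at about 25% in these data); inactive means the rest.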

In general, inhibition refers to the change of the read-out against control, counted positive when it falls.

Chain of Tyrosyl-DNA phosphodiesterase 2 (Homo sapiens) (O95551 whole entry, looked up): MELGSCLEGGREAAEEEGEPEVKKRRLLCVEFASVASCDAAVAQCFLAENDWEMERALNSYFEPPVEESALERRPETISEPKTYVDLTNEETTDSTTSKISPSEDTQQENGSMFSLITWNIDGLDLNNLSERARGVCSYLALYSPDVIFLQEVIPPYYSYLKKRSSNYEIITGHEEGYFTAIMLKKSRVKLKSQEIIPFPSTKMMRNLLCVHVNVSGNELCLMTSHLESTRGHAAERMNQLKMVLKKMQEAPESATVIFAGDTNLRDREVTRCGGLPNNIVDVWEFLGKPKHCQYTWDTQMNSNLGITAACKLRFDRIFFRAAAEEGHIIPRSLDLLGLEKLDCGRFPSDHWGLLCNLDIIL

The target in the experiment is Tyrosyl-DNA phosphodiesterase 2 (Homo sapiens) (UniProt O95551). Nature of the experiment: human TDP2 enzyme inhibitors, primary screen, biochemical, epi absorbance, recombinant enzyme (AID 720702).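 Further: 0% = DMSO with enzyme and 100% = buffer with substrate but no TDP2.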 As to conditions: recombinant TDP2, T5PNP hydrolysis, p-nitrophenol absorbance 415 nm; at 12.8 µM; hits give high values. The procedure, abridged: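 Assay system: Recombinant human TDP2 | Quantity: 120 nM TDP2 per well | Incubation: 2 h at 37 °C | Signal: Epi absorbance | Evaluation: Percent inhibition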
For the molecule `O=C(OCc1ccccc1)N1CCC2CC1c1ccc(-c3ccc4c(c3)OCO4)cc12` (centres undefined), the inhibition is -3.35%. With `O=C1CC[C@@]23CCCN2C(=O)CCC[C@H]3[C@H]1Cc1ccccc1`, the inhibition was -5.11%.

With `O=C(Nc1cccc2c1CCCC2)C1CCN(C(=O)NC2CCCCC2)CC1`, the inhibition is 1.74%. The same measure for `CC(=O)Nc1ccc(S(=O)(=O)NC(C)C(=O)OCCOc2ccc(F)cc2)cc1` (centres undefined): 3.48%; for `COc1ccccc1C1C(C#N)=C(N)Oc2c1c(-c1ccccc1)nn2-c1ccccc1` (centres undefined): 68.7% (active). For `Cc1cccc(C(=O)OCC(=O)Nc2sccc2C(N)=O)c1C`, the inhibition is -12.7%.

Consider `CC(=O)c1ccc(S(=O)(=O)N2CCC3(CC2)OCCO3)cc1`, for which the inhibition is 25.2% (active).

For the molecule `CCOc1ccc(C(c2c(C)[nH][nH]c2=O)c2c(C)[nH][nH]c2=O)cc1OCC`, the inhibition was 25.3% (active).

Regarding `C/C(=N/O)c1ccc(N2C(=O)C3C4C=CC(C3C2=O)C2C3C(=O)N(c5ccc(/C(C)=N/O)cc5)C(=O)C3C42)cc1` (centres undefined), the inhibition is -7.03%. Turning to `O/N=C(\C[n+]1ccccc1)c1ccc(Br)cc1`, the inhibition is -4.49%. `O=C1C(=O)N(Cc2ccc(-c3ccsc3)cc2)c2ccc(OC(F)(F)F)cc21`: the inhibition was 3.8%.

As to `O=c1[nH][nH]c(C(F)(F)F)c1C=NCc1ccccc1Cl`, the inhibition is 4.32%.

As to `COc1ccccc1NC(=O)C1CCCN(c2cc(C)nc3ncnn23)C1` (centres undefined), the inhibition is 2.18%. Turning to `Cc1cc(OCC(=O)Nc2nccs2)c2c(C)c(C)c(=O)oc2c1`, the inhibition was 0.03%. `Cc1ccc2nc(-c3ccc(NC(=O)CN(C)S(=O)(=O)c4ccccc4)cc3)sc2c1`: the inhibition was -18.6%. The same measure for `Cc1ccccc1Cn1c2ccccc2c2cnn(CC(=O)NCc3ccco3)c(=O)c21`: 24.5% (active); for `COC(=O)C1CN(CCc2ccccc2)CCS(=O)(=O)N1Cc1cccc(Cl)c1` (centres undefined): 6.91%; for `CCC(=O)Nc1ccc2nn(-c3ccc(F)cc3)nc2c1`: -12.3%.

For `COc1ccc(-c2ccc3nnc(SCC(=O)Nc4ccc(NC(C)=O)cc4)n3n2)cc1`, the inhibition was -3.62%. For `CC(C)N1C(=O)C2C(C(=O)NC3CCCCC3)C3C=CC2(O3)C1C(=O)NC1CCCC1` (centres undefined), the inhibition was 3.15%. Turning to `COc1ccc(C(=O)NCc2ccc(Cl)cc2)cc1S(=O)(=O)N1CCCC1`, the inhibition was -0.23%. Turning to `COc1ccc(NC2=CC(=S)NC(C)(C)C2)cc1`, the inhibition is -0.55%. Take `CC1Cc2nc(SCC(=O)Nc3ccccc3F)n(C)c(=O)c2S1` (centres undefined): the inhibition was 9.78%.

As for `COC1=C(N2CCOCC2)C(=O)c2ccccc2C1=O`, the inhibition is 36.8% (active). In the case of `COc1cc(OC)cc(C(=O)OCC(=O)Nc2sccc2C(N)=O)c1`, the inhibition is 28.2% (active). Under `O=C(Cn1cnc2ccccc2c1=O)NNC(=O)c1ccccc1F` stands 4.65%; under `COc1ccc(N(CC(=O)Nc2cc(OC)cc(OC)c2)S(=O)(=O)c2c(C)n[nH]c2C)cc1`, 10.8%; under `CCCCC(=O)N[C@@H]1CC[C@@]23CCCN2C(=O)CCC[C@H]3[C@H]1C`, -3.42%. Take `C=CCn1c(SCc2ccc(Cl)c(Cl)c2)nnc1C(CO)NC(=O)c1ccc(OC)cc1` (centres undefined): the inhibition was -1.56%.

As for `COC(=O)C1CN(Cc2cn(Cc3ccc(F)cc3)nn2)CCS(=O)(=O)N1Cc1ccc(Cl)cc1` (centres undefined), the inhibition is -3.71%. As to `O=C(C1CCCN1S(=O)(=O)c1ccccc1)N1CCc2ccccc2C1` (centres undefined), the inhibition was -6.17%. Take `COC(=O)c1cc(S(=O)(=O)N2CCN(C(=O)C3CCCO3)CC2)cn1C` (centres undefined): the inhibition is -2.33%. Under `Nc1nc(O)c(CC(=O)O)s1` stands 27.2% (active). The same measure for `COC(=O)[C@@]12CCCCC3=C1N(CCC3)C(=O)[C@H]2CC(=O)NCc1cccc2ccccc12`: 15.1%; for `O=C(Nc1ccccc1F)C1C2C=CC3(O2)C1C(=O)N(c1cccnc1)C3C(=O)NC1CCCCC1` (centres undefined): -0.47%; for `COC(CNC(=O)[C@H](Cc1ccccc1)NC1(C(=O)NC2CCCCC2)CCCCC1)OC`: -1.87%. Take `CC1CCCCC1NC(=O)c1cc(=O)[nH]c2ccccc12` (centres undefined): the inhibition was 6.87%. As for `CCOC(=O)N1CCC(C(N)=O)CC1`, the inhibition is 4.66%. As to `Cc1cc(C)c(S(=O)(=O)NN=C2c3ccccc3[C@H]3Cc4csc[n+]4[C@@H]23)c(C)c1`, the inhibition was 25.7% (active). The same measure for `COc1ccc(C2Nc3ccccc3C(=O)N2Cc2cccs2)cc1COc1c(C)cccc1C` (centres undefined): -6.88%; for `COC(=O)[C@H](C(C)C)N(CCCc1cn(Cc2ccccc2)nn1)S(=O)(=O)c1ccc(F)cc1Br`: -3.1%.

In the case of `CCCNC(=O)CCn1cc(-c2ccc(OC)cc2)nc1CCN`, the inhibition is -1.08%.

Turning to `O=C(NCc1ccccc1Cl)C1CCC(CNc2c(N3CCCCC3)c(=O)c2=O)CC1` (centres undefined), the inhibition was 1.69%.

In the case of `COCCn1nnnc1C(c1cc2ccc(OC)cc2[nH]c1=O)N1CCc2ccccc2C1` (centres undefined), the inhibition was 41.1% (active). As to `O=C(NC1CCCCC1)N1CCc2[nH]c3ccccc3c2C1`, the inhibition was 56.5% (active). In the case of `COc1ccc(S(=O)(=O)/N=C2\C=C(NS(=O)(=O)c3ccccc3)C(=O)c3ccccc32)cc1`, the inhibition is 36.1% (active). Consider `CC(C)(C)NC(=O)C(c1cccnc1)N(C(=O)c1cnco1)c1ccc(C(C)(C)C)cc1` (centres undefined), for which the inhibition was 6.07%. `COc1ccc(C(=O)C(C)OC(=O)c2cccc(S(=O)(=O)Nc3c(C)n(C)n(-c4ccccc4)c3=O)c2)cc1` (centres undefined): the inhibition is -13.4%.

`O=C(N[C@H](C(=O)N1CCC[C@H]1C(=O)NCCc1ccccc1Cl)c1ccccc1)c1ccccc1`: the inhibition is 3.26%. Take `COc1cc(NC(=O)COC(=O)c2ccc([N+](=O)[O-])s2)cc(OC)c1OC`: the inhibition was 31.6% (active).

In the case of `COc1ccc(-c2ccc3c(n2)CCCN3S(=O)(=O)c2ccc(C)cc2)cc1`, the inhibition was 4.76%.

Turning to `CCCS(=O)(=O)NC(=O)C1(C)CCN(C(=O)c2sccc2C)C1` (centres undefined), the inhibition is -5.34%. As for `Cc1ccc(S(=O)(=O)N2CCC(C(=O)NCCC3=CCCCC3)CC2)cc1C`, the inhibition was 33.1% (active). Turning to `CCOC(=O)c1c(C)oc(C)c(C(=O)OCC)c1=O`, the inhibition was -25%.
